Results on six compounds are retold here after ChEMBL document CHEMBL2029267, “Rapid assembly of a library of lipophilic iminosugars via the thiol-ene reaction yields promising pharmacological chaperones for the treatment of Gaucher disease” (J Med Chem, 2012).

Molecules are shown by their SMILES. Numbering of substitutions follows the chain as printed. Calls of active or inactive are those of the source. The calls are words filed in the database; no cut-off is given here.

In one experiment the target is T1, Lysosomal acid glucosylceramidase (Homo sapiens, UniProt P04062).
T1 sequence (P04062 whole entry): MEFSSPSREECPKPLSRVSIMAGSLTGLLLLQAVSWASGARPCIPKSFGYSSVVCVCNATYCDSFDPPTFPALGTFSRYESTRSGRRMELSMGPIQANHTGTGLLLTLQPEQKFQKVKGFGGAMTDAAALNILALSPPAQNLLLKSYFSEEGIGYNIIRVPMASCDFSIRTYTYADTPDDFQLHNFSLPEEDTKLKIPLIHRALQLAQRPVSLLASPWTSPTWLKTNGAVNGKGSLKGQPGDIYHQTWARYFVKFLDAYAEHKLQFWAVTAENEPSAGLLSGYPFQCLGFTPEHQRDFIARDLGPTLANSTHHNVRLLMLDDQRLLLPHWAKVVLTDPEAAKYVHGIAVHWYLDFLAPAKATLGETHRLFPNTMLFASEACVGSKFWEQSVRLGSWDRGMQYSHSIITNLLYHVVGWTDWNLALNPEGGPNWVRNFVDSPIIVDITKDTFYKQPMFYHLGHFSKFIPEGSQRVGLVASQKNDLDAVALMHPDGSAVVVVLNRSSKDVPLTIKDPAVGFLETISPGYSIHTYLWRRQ
Description: Competitive inhibition of wild type human glucocerebrosidase using 2,4-dinitrophenyl beta-D-glucopyranoside as substrate after 3 mins by Dixon and Line-Weaver Burk plot analysis at pH 5. A digest of the protocol:
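Continuous UV assay with 4.0 nM GBA and 2,4-dinitrophenyl β-D-glucoside, started by adding enzyme. A400 was followed, linear over 3 min. Three substrate levels were run at about seven inhibitor levels (0.2–5 Ki), with nonlinear fit to a competitive model checked by Dixon and Lineweaver–Burk plots.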
Broadly, the Ki is the equilibrium dissociation constant of an inhibitor or competing ligand from its target. `O=C(CSCC[C@H]1NC[C@@H](O)[C@H](O)[C@H]1O)NCc1ccccc1` yielded a Ki of 30 nM.
Same read-out and setting: the figure for `O=C(CCCSCC[C@H]1NC[C@@H](O)[C@H](O)[C@H]1O)N1CCOCC1` is 450 nM; for `CC[C@H]1NC[C@@H](O)[C@H](O)[C@H]1O` it is 1100 nM; for `CC(C)SCC[C@H]1NC[C@@H](O)[C@H](O)[C@H]1O` it is 76 nM.
In the case of `C=C[C@H]1NC[C@@H](O)[C@H](O)[C@H]1O`, the Ki was 2700 nM.
In turn, `CC(C)(C)SCC[C@H]1NC[C@@H](O)[C@H](O)[C@H]1O` displayed a Ki of 29 nM.

The target in a further experiment is Lysosomal alpha-glucosidase (Homo sapiens) (UniProt P10253). Description: Inhibition of human lysosomal alpha-glucosidase using 4-methylumbelliferyl alpha-D-glucopyranoside as substrate at 200 uM by fluorimetric analysis. A digest of the protocol: (§1)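 Enzyme source was a lysosomal-enzyme-enriched ConA-bound human placental fraction, run in 100 mM citrate–phosphate pH 4.5 with 0.025% human serum albumin at 37 °C. Compound was tested at 200 μM in triplicate. An equal volume of 4-MU substrate was added: α-Glc 3.0 mM (α-glucosidase), α-Gal 1.0 mM (α-galactosidase), β-Gal 0.5 mM (β-galactosidase). Reactions were stopped with 4-fold excess 100 mM aminomethylpropanol and fluorescence read at 365/460 nm.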
For the compound `O=C(CSCC[C@H]1NC[C@@H](O)[C@H](O)[C@H]1O)NCc1ccccc1`, the inhibition entry was “inactive”.
For the compound `O=C(CCCSCC[C@H]1NC[C@@H](O)[C@H](O)[C@H]1O)N1CCOCC1`, the inhibition result is “inactive”.
The same measure, in the same setting: in the case of `CC[C@H]1NC[C@@H](O)[C@H](O)[C@H]1O` it was “inactive”.
For `CC(C)SCC[C@H]1NC[C@@H](O)[C@H](O)[C@H]1O`, the inhibition result was “inactive”.
Turning to `C=C[C@H]1NC[C@@H](O)[C@H](O)[C@H]1O`, the inhibition entry is “inactive”.
As for `CC(C)(C)SCC[C@H]1NC[C@@H](O)[C@H](O)[C@H]1O`, the inhibition entry was “inactive”.

The next experiment is filed under the species Homo sapiens. Description: Inhibition of human lysosomal alpha-galactosidase using 4-methylumbelliferyl alpha-D-galactopyranoside as substrate at 200 uM by fluorimetric analysis. A digest of the protocol:
as §1
For `O=C(CSCC[C@H]1NC[C@@H](O)[C@H](O)[C@H]1O)NCc1ccccc1`, the inhibition entry was “inactive”.
The same measure, in the same setting: the entry for `O=C(CCCSCC[C@H]1NC[C@@H](O)[C@H](O)[C@H]1O)N1CCOCC1` is “inactive”; for `CC[C@H]1NC[C@@H](O)[C@H](O)[C@H]1O` it is “inactive”.
Turning to `CC(C)SCC[C@H]1NC[C@@H](O)[C@H](O)[C@H]1O`, the inhibition entry was “inactive”.
Regarding `C=C[C@H]1NC[C@@H](O)[C@H](O)[C@H]1O`, the inhibition entry was “inactive”.
As to `CC(C)(C)SCC[C@H]1NC[C@@H](O)[C@H](O)[C@H]1O`, the inhibition result was “inactive”.

The target in another experiment is T2, Beta-galactosidase (Homo sapiens) (UniProt P16278).
T2 sequence (whole entry): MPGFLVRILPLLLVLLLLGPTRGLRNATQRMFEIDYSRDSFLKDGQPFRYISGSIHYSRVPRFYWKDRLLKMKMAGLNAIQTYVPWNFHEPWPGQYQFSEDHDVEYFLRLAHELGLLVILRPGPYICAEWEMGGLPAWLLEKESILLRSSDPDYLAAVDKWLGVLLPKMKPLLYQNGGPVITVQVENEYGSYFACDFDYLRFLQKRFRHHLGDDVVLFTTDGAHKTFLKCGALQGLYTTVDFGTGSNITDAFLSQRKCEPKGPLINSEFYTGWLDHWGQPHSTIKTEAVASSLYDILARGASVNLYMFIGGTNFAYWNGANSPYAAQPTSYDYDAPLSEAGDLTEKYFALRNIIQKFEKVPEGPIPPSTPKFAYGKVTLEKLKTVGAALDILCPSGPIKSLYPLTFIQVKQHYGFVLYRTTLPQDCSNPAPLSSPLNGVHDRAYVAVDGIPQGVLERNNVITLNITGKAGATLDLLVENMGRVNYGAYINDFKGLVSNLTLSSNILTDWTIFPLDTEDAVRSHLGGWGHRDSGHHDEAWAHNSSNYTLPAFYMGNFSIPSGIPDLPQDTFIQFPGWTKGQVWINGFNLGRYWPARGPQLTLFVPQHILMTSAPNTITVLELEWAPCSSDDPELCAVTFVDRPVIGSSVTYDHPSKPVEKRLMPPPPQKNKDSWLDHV
Description: Inhibition of human lysosomal beta-galactosidase using 4-methylumbelliferyl beta-Dgalactopyranoside as substrate at 200 uM by fluorimetric analysis. A digest of the protocol:
as §1
Turning to `O=C(CSCC[C@H]1NC[C@@H](O)[C@H](O)[C@H]1O)NCc1ccccc1`, the inhibition result is “inactive”.
For `O=C(CCCSCC[C@H]1NC[C@@H](O)[C@H](O)[C@H]1O)N1CCOCC1`, the inhibition entry is “inactive”.
The same measure, in the same setting: the entry for `CC[C@H]1NC[C@@H](O)[C@H](O)[C@H]1O` is “inactive”.
Same read-out and setting: in the case of `CC(C)SCC[C@H]1NC[C@@H](O)[C@H](O)[C@H]1O` it was “inactive”; in that of `C=C[C@H]1NC[C@@H](O)[C@H](O)[C@H]1O`, “inactive”; in that of `CC(C)(C)SCC[C@H]1NC[C@@H](O)[C@H](O)[C@H]1O`, “inactive”.

The target of another experiment is T3, Lysosomal acid glucosylceramidase (Homo sapiens) (UniProt P04062).
T3 sequence (whole entry): T1 sequence (P04062 whole entry)
Description: Thermal denaturation of human glucocerebrosidase by differential scanning fluorimetry assessed as change in melting temperature at 100 uM and pH 7. In general terms: DSF heats the sample and reads unfolding from a dye or from intrinsic fluorescence.
Take `O=C(CSCC[C@H]1NC[C@@H](O)[C@H](O)[C@H]1O)NCc1ccccc1`: the deltaTm came out at 11 K.
Consider `O=C(CCCSCC[C@H]1NC[C@@H](O)[C@H](O)[C@H]1O)N1CCOCC1`, for which the deltaTm was found to be 7.6 K.
Consider `CC[C@H]1NC[C@@H](O)[C@H](O)[C@H]1O`, for which the deltaTm stood at 4.4 K.
For the compound `CC(C)SCC[C@H]1NC[C@@H](O)[C@H](O)[C@H]1O`, the deltaTm came to 7.8 K.
For `C=C[C@H]1NC[C@@H](O)[C@H](O)[C@H]1O`, the deltaTm was 3.4 K.
For `CC(C)(C)SCC[C@H]1NC[C@@H](O)[C@H](O)[C@H]1O`, the deltaTm worked out at 8.4 K.

Another experiment has as its system T4, Lysosomal acid glucosylceramidase (Homo sapiens), P04062 [N409S].
T4 sequence (whole entry): T1 sequence (P04062 whole entry) with N409S
Description: Activation of intracellular glucocerebrosidase p.N370S mutant in gaucher patient fibroblast using 4-methylumbelliferyl beta-D-glucopyranoside as substrate relative to control.
Regarding `O=C(CSCC[C@H]1NC[C@@H](O)[C@H](O)[C@H]1O)NCc1ccccc1`, the fold change (FC) is 2.5.
Turning to `O=C(CCCSCC[C@H]1NC[C@@H](O)[C@H](O)[C@H]1O)N1CCOCC1`, the fold change (FC) worked out at 3.2.
The same measure, in the same setting: in the case of `CC[C@H]1NC[C@@H](O)[C@H](O)[C@H]1O` it was 2.1.
Turning to `CC(C)SCC[C@H]1NC[C@@H](O)[C@H](O)[C@H]1O`, the fold change (FC) came to 2.3.
Compound `C=C[C@H]1NC[C@@H](O)[C@H](O)[C@H]1O` gave a fold change (FC) of 1.4.
`CC(C)(C)SCC[C@H]1NC[C@@H](O)[C@H](O)[C@H]1O` displayed a fold change (FC) of 2.3.

For another experiment, the species on record is Homo sapiens. Description: Activation of intracellular glucocerebrosidase p.L444P mutant in gaucher patient fibroblast using 4-methylumbelliferyl beta-D-glucopyranoside as substrate relative to control.
On to `O=C(CSCC[C@H]1NC[C@@H](O)[C@H](O)[C@H]1O)NCc1ccccc1`, for which the fold change (FC) came out at 1.3.
The compound `O=C(CCCSCC[C@H]1NC[C@@H](O)[C@H](O)[C@H]1O)N1CCOCC1` returned a fold change (FC) of 1.3.
Same read-out and setting: the figure for `CC[C@H]1NC[C@@H](O)[C@H](O)[C@H]1O` is 1.2.
Same read-out and setting: the figure for `CC(C)SCC[C@H]1NC[C@@H](O)[C@H](O)[C@H]1O` is 1.4; for `C=C[C@H]1NC[C@@H](O)[C@H](O)[C@H]1O` it is 1.3; for `CC(C)(C)SCC[C@H]1NC[C@@H](O)[C@H](O)[C@H]1O` it is 1.2.

The subject of another experiment is T4, Lysosomal acid glucosylceramidase (Homo sapiens), P04062 [N409S]. Description: Activation of intracellular glucocerebrosidase p.N370S mutant in gaucher patient fibroblast using 4-methylumbelliferyl beta-D-glucopyranoside as substrate assessed as concentration at which 50% of maximum increase in activity.
`O=C(CSCC[C@H]1NC[C@@H](O)[C@H](O)[C@H]1O)NCc1ccccc1`: the Activity came out at 190 nM.
In the case of `O=C(CCCSCC[C@H]1NC[C@@H](O)[C@H](O)[C@H]1O)N1CCOCC1`, the Activity was found to be 4500 nM.
`CC(C)SCC[C@H]1NC[C@@H](O)[C@H](O)[C@H]1O`: the Activity stood at 38 nM.
Still for that read-out and setting: in the case of `C=C[C@H]1NC[C@@H](O)[C@H](O)[C@H]1O` it was 1800 nM; in that of `CC(C)(C)SCC[C@H]1NC[C@@H](O)[C@H](O)[C@H]1O`, 49 nM.

The species named for a further experiment is Homo sapiens. Description: Activation of intracellular glucocerebrosidase p.L444P mutant in gaucher patient fibroblast using 4-methylumbelliferyl beta-D-glucopyranoside as substrate assessed as concentration at which 50% of maximum increase in activity.
Turning to `O=C(CSCC[C@H]1NC[C@@H](O)[C@H](O)[C@H]1O)NCc1ccccc1`, the Activity turned out to be 63 nM.
On the same count and under the same terms, in the case of `O=C(CCCSCC[C@H]1NC[C@@H](O)[C@H](O)[C@H]1O)N1CCOCC1` it was 1500 nM.
As to `CC[C@H]1NC[C@@H](O)[C@H](O)[C@H]1O`, the Activity is 7000 nM.
Still for that read-out and setting: the figure for `CC(C)SCC[C@H]1NC[C@@H](O)[C@H](O)[C@H]1O` is 2.2 nM; for `C=C[C@H]1NC[C@@H](O)[C@H](O)[C@H]1O` it is 1700 nM; for `CC(C)(C)SCC[C@H]1NC[C@@H](O)[C@H](O)[C@H]1O` it is 25 nM.
